Test results: ChEMBL document CHEMBL1129428 (J Med Chem, 1996)

How the values were obtained:
[1] = tested on: Rattus norvegicus; test: Compound was tested for anticonvulsant activity after Oral Administration into Rats by using MES screen test after 0.5h,dose 30 mg/kg; number of rats out of four which were protected; format: functional
In short: (§1)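 Rats received the compound orally. […] Rats were tested in the MES screen at 0.25, 0.5, 1, 2 and 4 h. Each value is the number of rats protected out of 4. The test followed NINDS procedures.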

[2] = tested on: Mus musculus; test: Anticonvulsant activity after intraperitoneal injection into mice by using scPTZ screen after 0.5 hr; format: functional
[3] = tested on: Rattus norvegicus; test: Compound was tested for anticonvulsant activity after Oral Administration into Rats by using MES screen test after 4h,dose 30 mg/kg; number of rats out of four which were protected; format: functional; in short: as §1
[4] = tested on: Mus musculus; test: Anticonvulsant activity after intraperitoneal injection into mice by using MES screen test after 0.5 hr; format: functional
[5] = tested on: Rattus norvegicus; test: Compound was tested for anticonvulsant activity after Oral Administration into rat by using MES screen test after 1 hr; format: functional
In short: (§2)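 Rats dosed orally, typically at 50 mg/kg first, then mostly 12.5 mg/kg (some compounds at 30 mg/kg), and tested by maximal electroshock. Four rats per compound, scored at 0.25, 0.5, 1, 2 and 4 h as the number of rats protected out of 4.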

[6] = tested on: Rattus norvegicus; test: Compound was tested for anticonvulsant activity after Oral Administration into Rats by using MES screen test after 0.25h,dose 30 mg/kg; No activity was demonstarted; format: functional, organism-based; design: dose 30 mg/kg; in short: as §1
[7] = tested on: Rattus norvegicus; test: Compound was tested for anticonvulsant activity after Oral Administration into Rats by using MES screen test after 1h,dose 30 mg/kg; number of rats out of four which were protected; format: functional; in short: as §1
[8] = tested on: Mus musculus; test: Anticonvulsant activity after intraperitoneal injection into mice measured in a maximal electroshock scree (MES) screen; format: functional
[9] = tested on: Rattus norvegicus; test: Compound was tested for anticonvulsant activity after Oral Administration into Rats by using MES screen test after 2h,dose 30 mg/kg; number of rats out of four which were protected; format: functional; in short: as §1
[10] = tested on: Rattus norvegicus; test: Compound was tested for anticonvulsant activity after Oral Administration into Rats by using MES screen test after 1h,dose 50 mg/kg; No activity was demonstarted; format: functional, organism-based; design: dose 50 mg/kg; in short: as §1
[11] = tested on: Rattus norvegicus; test: Compound was tested for anticonvulsant activity after Oral Administration into Rats by using MES screen test after 0.25h,dose 50 mg/kg; No activity was demonstarted; format: functional, organism-based; design: dose 50 mg/kg; in short: as §1
[12] = Partition coefficient (logP); format: physicochemical; conditions: octanol/water
In short: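 Partition between 1-octanol and buffer at pH 7.4, with solutions prepared in 1-octanol before buffer is added. Quantified by UV, using λmax and ε values measured in 1-octanol.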

[13] = tested on: Rattus norvegicus; test: Compound was tested for anticonvulsant activity after Oral Administration into Rats by using MES screen test after 4h,dose 50 mg/kg; No activity was demonstarted; format: functional, organism-based; design: dose 50 mg/kg; in short: as §1
[14] = tested on: Rattus norvegicus; test: Compound was tested for anticonvulsant activity after Oral Administration into Rats by using MES screen test after 2h,dose 50 mg/kg; No activity was demonstarted; format: functional, organism-based; design: dose 50 mg/kg; in short: as §1
[15] = tested on: Rattus norvegicus; test: Compound was tested for anticonvulsant activity after Oral Administration into Rats by using MES screen test after 0.5h,dose 50 mg/kg; No activity was demonstarted; format: functional, organism-based; design: dose 50 mg/kg; in short: as §1
[16] = tested on: Rattus norvegicus; test: Compound was tested for anticonvulsant activity after Oral Administration into Rats by using MES screen test after 4h,dose 12.5 mg/kg; number of rats out of four which were protected; format: functional; in short: as §1
[17] = tested on: Rattus norvegicus; test: Compound was tested for anticonvulsant activity after Oral Administration into Rats by using MES screen test after 1h,dose 12.5 mg/kg; number of rats out of four which were protected; format: functional; in short: as §1
[18] = tested on: Rattus norvegicus; test: Anticonvulsant activity after oral administration into rats; format: functional; design: concentration or dose not given beside the values
[19] = tested on: Rattus norvegicus; test: Compound was tested for anticonvulsant activity after Oral Administration into Rats by using MES screen test after 0.25h,dose 12.5 mg/kg; number of rats out of four which were protected; format: functional; in short: as §1
[20] = tested on: Rattus norvegicus; test: Compound was tested for anticonvulsant activity after Oral Administration into Rats by using MES screen test after 2h,dose 12.5 mg/kg; number of rats out of four which were protected; format: functional; in short: as §1
[21] = tested on: Mus musculus; test: Toxicity after intraperitoneal injection into mice by using toxicity screen test after 0.5 hr; format: organism-based; conditions: in vivo, ip
In short: (§3)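 Mice injected intraperitoneally at 30, 100 and 300 mg/kg and examined 0.5 and 4 h afterwards. Each entry is the minimum dose giving activity (MES protection, scPTZ protection, or rotorod failure for neurotoxicity) in half or more of the mice. Activity is called absent if nothing occurs at 300 mg/kg.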

[22] = tested on: Mus musculus; test: Anticonvulsant activity after intraperitoneal injection into mice by using scPTZ screen test after 4 hr; format: functional
[23] = Compound was tested for toxicity after oral administration in rat by using neurotoxicity screen test after 2 hr; format: organism-based; conditions: in vivo
In short: (§4)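 Rat neurotoxicity after oral dosing, observed at 0.25, 0.5, 1, 2, 4, 6, 8 and 24 h (8 h omitted for one compound).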

[24] = tested on: Rattus norvegicus; test: Compound was tested for anticonvulsant activity after Oral Administration into rat by using MES screen test after 0.5 hr; format: functional; in short: as §2
[25] = tested on: Mus musculus; test: Compound was tested for toxicity after intraperitoneal injection into mice by using toxicity screen test after 4 hr; format: organism-based; conditions: in vivo, ip; in short: as §3
[26] = Protection index = TD50/ED50 (MES); format: ADME, organism-based; conditions: rat, in vivo; read-out: PI
[27] = tested on: Rattus norvegicus; test: Compound was tested for anticonvulsant activity after Oral Administration into Rats by using MES screen test after 4h,dose 30 mg/kg; No activity was demonstarted; format: functional, organism-based; design: dose 30 mg/kg; in short: as §1
[28] = tested on: Rattus norvegicus; test: Compound was tested for anticonvulsant activity after Oral Administration into Rats by using MES screen test after 0.25h,dose 30 mg/kg; number of rats out of four which were protected; format: functional; in short: as §1
[29] = tested on: Mus musculus; test: Compound was tested for anticonvulsant activity after intraperitoneal injection into mice by using scPTZ screen test after 0.25 hr; format: functional; conditions: ip
In short: (§5)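 Quantitative intraperitoneal mouse testing in the MES, scPTZ or rotorod neurotoxicity screens at the peak time given for each compound (0.25–2 h). ED50 or TD50 reported in mg/kg with 95% CI and slope (SE).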

[30] = Protection index = TD50/ED50; format: ADME; conditions: read-out: PI
[31] = tested on: Rattus norvegicus; test: Compound was tested for anticonvulsant activity after Oral Administration into rat by using MES screen test after 4 hr; format: functional; in short: as §2
[32] = Protection index = TD50/ED50 (MES); conditions: mouse, in vivo; read-out: PI
[33] = Compound was tested for toxicity after intraperitoneal injection into mice by using neurotoxicity screen test after 1 hr; format: organism-based; conditions: mouse, in vivo, ip; in short: as §5
[34] = tested on: Mus musculus; test: Anticonvulsant activity after intraperitoneal injection into mice by using MES screen test after 0.25 hr; format: functional
[35] = tested on: Rattus norvegicus; test: Compound was tested for anticonvulsant activity after Oral Administration into Rats by using MES screen test after 0.25h,dose 50 mg/kg; number of rats out of four which were protected; format: functional; in short: as §1
[36] = tested on: Rattus norvegicus; test: Compound was tested for anticonvulsant activity after Oral Administration into Rats by using MES screen test after 4h,dose 50 mg/kg; number of rats out of four which were protected; format: functional; in short: as §1
[37] = tested on: Rattus norvegicus; test: Compound was tested for anticonvulsant activity after Oral Administration into Rats by using MES screen test after 0.5h,dose 50 mg/kg; number of rats out of four which were protected; format: functional; in short: as §1
[38] = tested on: Rattus norvegicus; test: Compound was tested for anticonvulsant activity after Oral Administration into Rats by using MES screen test after 2h,dose 50 mg/kg; number of rats out of four which were protected; format: functional; in short: as §1
[39] = tested on: Rattus norvegicus; test: Compound was tested for anticonvulsant activity after Oral Administration into Rats by using MES screen test after 1 hr, dose 50 mg/kg; number of rats out of four which were protected; format: functional; in short: as §1
[40] = tested on: Rattus norvegicus; test: Compound was tested for anticonvulsant activity after Oral Administration into Rats by using MES screen test after 0.5h,dose 30 mg/kg; No activity was demonstarted; format: functional, organism-based; design: dose 30 mg/kg; in short: as §1
[41] = tested on: Rattus norvegicus; test: Compound was tested for anticonvulsant activity after Oral Administration into Rats by using MES screen test after 2h,dose 30 mg/kg; No activity was demonstarted; format: functional, organism-based; design: dose 30 mg/kg; in short: as §1
[42] = tested on: Rattus norvegicus; test: Compound was tested for anticonvulsant activity after Oral Administration into Rats by using MES screen test after 1h,dose 30 mg/kg; No activity was demonstarted; format: functional, organism-based; design: dose 30 mg/kg; in short: as §1
[43] = tested on: Rattus norvegicus; test: Compound was tested for anticonvulsant activity after Oral Administration into Rats by using MES screen test after 0.25h,dose 12.5 mg/kg; No activity was demonstarted; format: functional, organism-based; design: dose 12.5 mg/kg; in short: as §1
[44] = Compound was tested for toxicity after oral administration in rat by using neurotoxicity screen test after 0.25-24 hr; format: organism-based; conditions: in vivo; in short: as §4

SMILES	Activity [1]	Activity [3]	Dose [4] [mg/kg]	Activity [7]	Dose [8] [mg/kg]	Activity [9]	logP [12]	Dose [21] [mg/kg]	Dose [22] [mg/kg]	Dose [25] [mg/kg]	Activity [28]	other results
C/C(=N/NC(N)=O)c1ccc(Sc2ccccc2)cc1	4	4	100	4	100	4	–	–	–	–	–	Dose [2]: 300 mg/kg; ED50 [5]: 16.6 mg/kg; Activity [6]: No activity
NC(=O)N/N=C\c1cccc(Oc2ccccc2)c1	–	–	–	–	300	–	2.07	–	–	–	–	Activity [10]: No activity; Activity [11]: No activity; Activity [13]: No activity; Activity [14]: No activity; Activity [15]: No activity
CC(=O)N/N=C/c1ccc(Oc2ccc(F)cc2)cc1	–	–	30	–	30	–	1.96	100	100	100	–	Activity [16]: 1; Dose [2]: 100 mg/kg; Activity [17]: 2; Activity [18]: 4; Activity [19]: 1; Activity [20]: 2; TD50 at 2 h [23]: > 125 mg/kg; ED50 [24]: 18.7 mg/kg; selectivity ratio [26]: > 6.7
CC/C(=N/NC(N)=O)c1ccc(Oc2ccccc2)cc1	4	–	30	3	100	3	–	100	–	100	1	Activity [27]: No activity; ED50 [24]: 23.1 mg/kg
C/C(=N/NC(N)=O)c1ccc(Oc2ccccc2)cc1	4	4	30	4	100	4	–	100	–	100	4	ED50 [29]: 43.3 mg/kg; selectivity ratio [30]: 1.7; ED50 [31]: 9.73 mg/kg; selectivity ratio [32]: 8.09; TD50 at 1 h [33]: 73.5 mg/kg; ED50 [34]: 9.08 mg/kg
NC(=O)N/N=C/c1ccc(Oc2ccc(Br)cc2)cc1	–	–	30	–	30	–	–	300	–	30	–	Activity [35]: 1; Activity [36]: 4; Activity [37]: 4; Activity [38]: 4; Activity [39]: 4
NC(=O)N/N=C/c1ccc(Oc2ccc(Oc3ccccc3)cc2)cc1	–	–	–	–	300	–	1.92	–	–	–	–	Activity [10]: No activity; Activity [11]: No activity; Activity [36]: 1; Activity [38]: 1; Activity [15]: No activity
NNC(=O)N/N=C/c1ccc(Oc2ccc(F)cc2)cc1	–	–	300	–	100	–	2.06	–	300	300	–	Activity [40]: No activity; Activity [41]: No activity; Activity [27]: No activity; Activity [6]: No activity; Activity [42]: No activity
Cc1cccc(Oc2ccc(/C=N/NC(N)=O)cc2)c1	–	–	30	–	100	–	–	100	–	300	–	Activity [16]: 2; Activity [17]: 4; Activity [18]: 4; Activity [43]: No activity; Activity [20]: 3; ED50 [5]: 3.07 mg/kg; TD50 [44]: > 500 mg/kg; selectivity ratio [26]: > 163
O=CN/N=C/c1ccc(Sc2ccc(F)cc2)cc1	–	1	100	–	100	–	–	–	300	300	1	Activity [40]: No activity; Activity [41]: No activity; Activity [42]: No activity
